Shown are actives, neighbours in structure and some others; about 1.7% of the full set was active somewhere.
DNMT1 block: blocks human DNA methyltransferase DNMT1 | inhibition (reported as % activation of signal), % at 10 µM | P26358 | AID 588458 | DNMT1 molecular beacon, Hinp1I cleavage, fluorescence | actives 0.83% (n = 360,000); in the data active = inhibition above about 50%
STEP block: blocks human striatal-enriched tyrosine phosphatase. inhibition, % at 20 µM. AID 588621. actives 0.25% (n = 360,000). recombinant STEP, OMFP fluorogenic substrate, fluorescence;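 active = inhibition at 20 µM, scaled per plate between control wells, above about 37%, limit read from the data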;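 note: 0% = DMSO with enzyme and substrate and 100% = substrate only without enzyme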
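material = STEP tyrosine phosphatase | reagent = fluorogenic phosphatase substrate OMFP at 25 µM final | doses = single compound dose of 20 µM, 1% DMSO final | schedule = 20 min reaction, room temperature, in the dark | measured by = fluorescence, 480/540 nm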
Scp-1 inhibitor: blocks human Scp-1 phosphatase activity; Q9GZU7; Recombinant Scp1, phosphopeptide, malachite green phosphate absorbance; inhibition, % at 20 µM; actives 0.88% (n = 340,000); AID 493091;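 active = inhibition above about 50% at 20 µM, limit read from the data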;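 note: plate controls were DMSO wells with enzyme for no effect and wells lacking enzyme for full effect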
Target sequence (Q9GZU7 76-261 limits assumed): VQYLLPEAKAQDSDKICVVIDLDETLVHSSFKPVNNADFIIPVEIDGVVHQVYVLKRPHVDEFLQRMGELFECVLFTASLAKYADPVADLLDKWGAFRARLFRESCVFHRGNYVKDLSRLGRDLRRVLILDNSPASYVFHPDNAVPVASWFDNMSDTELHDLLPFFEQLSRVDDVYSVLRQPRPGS
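assay system = SCP-1 phosphatase catalytic domain, residues 76-261 | buffer or medium = 50 mM Tris acetate pH 5.5, 0.005% Tween-20, 10 mM MgCl2 | incubation = enzyme reaction 45 min at room temperature, colour 5 min, stabilisation 30 min | signal = Phosphate-binding colour reagent, absorbance read at 630 nm | measure = % inhibition at 20 µM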
LMPTP block: LMPTP (human) inhibition; P24666; recombinant LMPTP-A, OMFP fluorogenic substrate, fluorescence intensity; inhibition, % at 20 µM; actives 0.22% (n = 360,000);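 active = compounds that cut the enzyme signal by at least half of the control window in the single-dose screen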;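 note: plate controls were DMSO wells with enzyme plus substrate for no effect and substrate without enzyme for full effect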
Target sequence (P24666 whole entry, looked up): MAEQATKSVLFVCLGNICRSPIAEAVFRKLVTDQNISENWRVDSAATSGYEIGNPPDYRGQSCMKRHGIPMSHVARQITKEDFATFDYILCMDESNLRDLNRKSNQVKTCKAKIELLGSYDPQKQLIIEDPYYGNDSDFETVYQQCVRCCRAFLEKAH
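Test system – LMPTP-A enzyme · Amount – LMPTP-A at 0.625 nM final in the reaction · Buffer or medium – Bis-Tris pH 6.0, DTT, detergent · Reagent – OMFP 400 µM · Doses – single 20 µM dose · Schedule – reaction 50 min, room temperature, dark · Detection – fluorescence intensity of OMFP turnover product · Evaluation – percent inhibition versus substrate-only and uninhibited controls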
SUMO1 PPI mod: SUMO1-SIM interaction modulation | P63165 | SUMO1 binding to a labelled peptide, TR-FRET, 1 h | inhibition, % at 20 µM | actives 0.33% (n = 360,000); in the data active = inhibition above about 37%
Target sequence (P63165 whole entry, looked up): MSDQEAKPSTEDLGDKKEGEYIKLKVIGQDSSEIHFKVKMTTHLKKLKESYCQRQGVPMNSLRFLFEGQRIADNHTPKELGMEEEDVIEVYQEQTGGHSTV
Scp1 confirm: confirmation of human Scp-1 phosphatase inhibitors; shares compounds with Scp-1 inhibitor; recombinant SCP-1 catalytic domain, phosphate release, malachite green absorbance; inhibition, % at 20 µM; actives 61% (n = 2,500); AID 540281;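 note: plate controls were DMSO with enzyme for no effect and buffer wells lacking enzyme for full effect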
MG interference: interferes with malachite green readout, flagging false Scp-1 hits. shares compounds with Scp-1 inhibitor. Colorimetric interference counterscreen, malachite green absorbance 630 nm. apparent inhibition (interference), % at 20 µM. 2,500 tested, under 10 active;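 note: compounds added after enzyme reaction finished so only phosphate colour detection is probed; plate controls were DMSO wells with completed Scp-1 reaction for no effect and substrate wells lacking enzyme for full effect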
Scp-1 Tm shift: binds human Scp-1, shifting its melting temperature; actives 25% (n = 1,500); AID 540329; thermal shift relative to vanadate control, % at 40 µM; Recombinant SCP1, Sypro Orange thermal shift Tm; shares compounds with Scp-1 inhibitor;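 active = substances whose mean melting-temperature shift, as a percentage of the reference inhibitor's shift, reaches about 5.3%, limit read from the data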;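 note: 0% = Tm of DMSO wells and 100% = Tm with sodium orthovanadate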
Active calls of the source: *; x = not tested or not shown.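 Rule for the calls, unless noted: active = inhibition of at least 30% at 20 µM; inactive = the rest.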

SMILES	DNMT1 block	STEP block	Scp-1 inhibitor	LMPTP block	SUMO1 PPI mod	Scp1 confirm	MG interference	Scp-1 Tm shift
CCCSc1nnc(NC(=O)CSc2sc3c(O)cc(=O)[nH]c3c2C#N)s1	-1	-4	70*	0	2	65*	-16	12*
CC1(C)CC(N2CCOCC2)=CC(=[N+]2CCOCC2)C1	0	-1	2	-1	11	x	x	x
COc1c(O)cc2c(c1O)[C@@H]1OC(CO)C(O)C(O)[C@H]1OC2=O (stereo partly specified)	-1	-2	-1	0	1	-7	-5	x
C=CCn1c(SCC(=O)NCc2ccc3c(c2)OCO3)nc2scc(-c3ccccc3)c2c1=O	1	2	-10	2	-2	x	x	x
CCC(=O)Nc1ccc(C(=O)CN2C(=O)NC3(CCOc4ccccc43)C2=O)cc1 (stereo unspecified)	-13	-2	-2	1	-1	x	x	x
CCN(C(=O)COC(=O)c1[nH]c(C)c(C(C)=O)c1C)C1CCS(=O)(=O)C1 (stereo unspecified)	4	-5	70*	-1	-2	-6	-7	x
NS(=O)(=O)c1ccc(CCNC(=O)Cc2ccc(S(=O)(=O)N3CCCC3)s2)cc1	10	6	76*	4	-1	74*	-14	0
COc1ccc(/C=C/C(=O)NCC(=O)N=Nc2c(O)[nH]c3ccc([N+](=O)[O-])cc23)cc1	6	13	68*	9	-3	25	-5	x
CCC1=Nc2cc(C(=O)NCCCOC(C)C)ccc2Sc2ccccc21	-7	1	63*	-1	-8	-23	-15	x
COCc1cccc(C(=O)NC(c2ccccc2)c2ccccc2)c1	2	0	-9	1	4	x	x	x
CC1C[N+](=C2C=C(N3CCOCC3)CC(C)(C)C2)CC(C)O1 (stereo unspecified)	12	-1	103*	-1	-4	91*	-4	-16
Cc1ccccc1Nc1nc(=O)c2cc([N+](=O)[O-])ccc2s1	1	-1	-9	-1	-17	x	x	x
Cc1ccccc1NC(=O)CSc1n[nH]c(-c2ccccn2)n1	1	-1	63*	0	5	-20	-19	x
Cc1ccc(S(=O)(=O)C(C#N)c2nc3ccccc3nc2N2CC(C)OC(C)C2)cc1C (stereo unspecified)	-9	-2	79*	0	-9	-13	-19	x
N#CC1=C(N)n2c(s/c(=C\c3ccco3)c2=O)=C(C#N)C1c1ccco1 (stereo unspecified)	95*	11	63*	11	32	71*	-5	18*
CC1CCCC(C)N1c1nnc(NC(=O)Cn2c(=O)oc3ccccc32)s1 (stereo unspecified)	2	0	95*	0	3	1	-9	x
Cc1cc(C)cc(N(CCC#N)C(=O)COC(=O)c2ccc(OCc3c(C)noc3C)cc2)c1	0	0	51*	1	6	-16	-12	x
Cc1c(C(=O)O)sc2nc3n(c(=O)c12)CCC3	23	7	64*	0	2	55*	-5	3
O=C(COc1ccccc1[N+](=O)[O-])Nc1cccc(S(=O)(=O)NC2=NCCCCC2)c1	7	-1	62*	1	-8	74*	-10	4
O=C(CCS(=O)(=O)c1ccc(Br)cc1)NC1CCCCCC1	46	6	70*	-2	7	69*	-10	-19
Cc1cccc(N=C2NC(=O)C(CO)(CO)S2)c1	1	-3	-7	-1	0	x	x	x
Cn1cccc1/C=N/N1CCN(Cc2cccc3ccccc23)CC1	-6	-2	-11	0	-1	x	x	x
O=C(CSc1nnc(NC(=O)C2CC2)s1)Nc1ccc2c(c1)OCCO2	-3	8	-8	-2	6	x	x	x
CC(=O)c1ccc(OCCCC(=O)OCC(=O)N2CCN(S(=O)(=O)c3ccc(C)cc3C)CC2)cc1	-2	0	-15	1	0	x	x	x
O=C1N=c2ccccc2=C1c1sc(Nc2ccc(O)cc2)nc1O	-1	42*	80*	76*	4	x	x	x
SMILES	DNMT1 block	STEP block	Scp-1 inhibitor	LMPTP block	SUMO1 PPI mod	Scp1 confirm	MG interference	Scp-1 Tm shift
O=C(O)C1CC=CCC1C(=O)N1CCc2ccccc21 (stereo unspecified)	33	5	52*	1	-2	49*	0	0
O=Cc1cc(N=Nc2cccc(C(=O)O)c2)ccc1O	3	1	-2	-2	-14	x	x	x
CCOc1cc(C(=O)OC(C)C(=O)Nc2ccc(NC(C)=O)cc2)ccc1OCC(=O)N1CCCCC1 (stereo unspecified)	1	1	-2	0	-6	x	x	x
O=C(CNC(=O)c1ccc(Cl)cc1)N/N=C/C=C/c1ccccc1	8	3	84*	5	-2	8	-11	x
CC[N+]1=CN(c2ccccc2)C(C)=CC1(C)C	-4	-3	78*	-3	2	86*	-12	-24
COc1ccc(-n2c(C)c3c(OC)cccc(=O)c3c2C)cc1	-12	1	-8	4	-13	x	x	x
Cc1cc(C)cc(NC(=O)CSc2nc(CSc3ccc(Cl)cc3)cc(=O)[nH]2)c1	2	1	-8	3	1	x	x	x
O=C(c1cccnc1)N1CCC(Oc2ccc(C(=O)N3CCCCO3)cc2)CC1	0	2	69*	0	17	-11	-4	x
CCOCCCn1c(=NC(C)=O)c(C#N)cc2c(=O)n3cccc(C)c3nc21	22	-1	10	22	8	x	x	x
CSCC[C@H](NC(=O)c1cccc(S(=O)(=O)N2CCCCC2)c1)c1nc2ccccc2[nH]1	2	0	59*	-1	-1	3	-5	x
COc1nnc(-c2ccc(C)cc2)c2ccccc12	3	0	-9	-2	1	x	x	x
CCCCOc1ccc(C(=O)NCC(=O)N(C)Cc2nc3ccccc3c(=O)[nH]2)cc1	19	0	-6	-2	-3	x	x	x
CCCCCCn1c(-c2ccco2)nc2oc3cc(OC)ccc3c(=O)c2c1=O	49	1	56*	5	-7	50*	-5	0
CC(=O)NS(=O)(=O)c1ccc(NC(=O)c2cc3c(=O)n4ccccc4nc3s2)cc1	4	1	5	1	-4	x	x	x

Compound activity deposited in PubChem BioAssay by Sanford-Burnham Center for Chemical Genomics.
